Activity calls are given as the source filed them. The rule behind the calls is not given here.
Experiments:
SF-295 [1] = test: Antiproliferative activity against human SF295 cells after 72 hrs by MTT assay; format: functional, cell-based; details: SF-295, 72 h
In short: (§1)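 MTT reduction: cancer lines plated at 0.7×10^5 to 0.3×10^6 cells/well, V79 and L929 fibroblasts at 0.5×10^5 cells/well. Compounds in DMSO (0.1%) were given for 24 h at 0.04–40.92 µM or 72 h at 0.04–8.19 µM. Fresh medium with 0.5 mg/mL MTT was added for 3 h, then formazan was dissolved in DMSO and read at 595 nm as % of control. IC50 came from nonlinear regression with 95% CI. Doxorubicin (0.001–1.06 µM) was the positive control. Triplicate, ≥3 repeats.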

MDA-MB-435 = test: Antiproliferative activity against human MDA-MB-435 cells after 72 hrs by MTT assay; format: functional, cell-based; details: MDA-MB-435, 72 h; in short: as §1
V79 = test: Antiproliferative activity against chinese hamster V79 cells after 72 hrs by MTT assay; format: cell-based; details: Cricetulus griseus, V79, 72 h; in short: as §1
[2] = Selectivity index, ratio of IC50 for mouse L929 cells to IC50 for human PC3 cells; format: functional
In short: (§2)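 Selectivity index is the ratio of the IC50 in a non-cancer murine line (V79 or L929) to the IC50 in the cancer line. […] MTT was 0.5 mg/mL for 3 h, formazan dissolved in DMSO and read at 595 nm as % of control. IC50s were derived by nonlinear regression; triplicate, at least three repeats.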

[3] = Selectivity index, ratio of IC50 for mouse L929 cells to IC50 for human SF295 cells; format: functional; in short: as §2
[4] = Selective index, ratio of IC50 for mouse L929 cells to IC50 for human SW620 cells; in short: as §2
[5] = Selective index, ratio of IC50 for chinese hamster V79 cells to IC50 for human HCT116 cells; in short: as §2
SF-295 [6] = test: Induction of lipid peroxidation in human SF295 cells assessed as increase in MDA levels at 2.5 to 10 uM after 24 hrs in absence of NAC by TBARS assay; format: functional, cell-based
In short: (§3)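 TBARS: cells were exposed 24 h, with or without 24 h prior 5 mM NAC, and lysed in Tris-HCl. Lysate was heated with TCA/0.25 M HCl and 6.7 mg/mL TBA for 15 min at 100 °C, centrifuged, and read at 532 nm. Hydrolyzed tetramethoxypropane served as standard, with values normalized to protein. H2O2 (10 µM) was the positive control. Three independent experiments in triplicate; ANOVA/Tukey.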

PC-3 [7] = test: Induction of lipid peroxidation in human PC3 cells assessed as increase in MDA levels at 2.5 to 10 uM treated 24 hrs post NAC addition measured after 24 hrs by TBARS assay; format: functional, cell-based; in short: as §3
L929 [8] = test: Induction of lipid peroxidation in mouse L929 cells assessed as increase in MDA levels at 2.5 to 10 uM treated 24 hrs post NAC addition measured after 24 hrs by TBARS assay; format: cell-based; details: l929, 24 h; in short: as §3
PC-3 [9] = test: Induction of oxidative stress in human PC3 cells assessed as total intracellular thiol levels at 5 uM treated 24 hrs post NAC addition measured after 24 hrs by spectrophotometric analysis (reference value: 4.23 +/- 0.75 microg/mg); format: functional
In short: (§4)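 Cells were pretreated 24 h with 5 mM NAC, then exposed 24 h to test compound at 5 µM. Controls received 0.1% DMSO. Extracts were prepared by sonication and HClO4 precipitation, then neutralized with KOH. Total glutathione was read by DTNB/glutathione reductase/NADPH rate at 412 nm. GSSG was measured after 4-vinylpyridine (0.1%, 1 h, RT) and GSH derived by difference. Values are normalized to protein, triplicates, three independent runs.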

PC-3 [10] = test: Induction of oxidative stress in human PC3 cells assessed as GSH to GSSG ratio at 5 uM after 24 hrs by spectrophotometric analysis (reference value: 2.69 +/- 0.21 microg/mg); format: functional
SF-295 [11] = test: Induction of oxidative stress in human SF295 cells assessed as total GSSG levels at 5 uM after 24 hrs by spectrophotometric analysis (reference value: 1.31 +/- 0.55 microg/mg); format: functional
HCT-116 [12] = test: Induction of oxidative stress in human HCT116 cells assessed as total GSSG levels at 5 uM after 24 hrs by spectrophotometric analysis (reference value: 1.19 +/- 0.37 microg/mg); format: functional
L929 [13] = test: Induction of oxidative stress in mouse L929 cells assessed as total intracellular thiol levels at 5 uM after 24 hrs by spectrophotometric analysis (reference value: 4.87 +/- 0.25 microg/mg); format: cell-based; details: l929, 24 h
L929 [14] = test: Induction of oxidative stress in mouse L929 cells assessed as GSH to GSSG ratio at 5 uM treated 24 hrs post NAC addition measured after 24 hrs by spectrophotometric analysis (reference value: 3.55 +/- 0.51 microg/mg); format: cell-based; details: l929, 24 h; in short: as §4
PC-3 [15] = test: Cytotoxicity against human PC3 cells after 24 hrs in presence of GSH-OEt by MTT assay; format: functional, cell-based; details: PC-3, 24 h
In short: (§5)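 24 h MTT exposure (0.04–40.92 µM in 0.1% DMSO), with or without co-treatment with GSH ethyl ester (15 mM) to gauge the ROS contribution. MTT was 0.5 mg/mL for 3 h, with formazan dissolved in DMSO and absorbance at 595 nm expressed as % of control. Triplicate, repeated at least three times.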

SF-295 [16] = test: Cytotoxicity against human SF295 cells after 24 hrs in presence of GSH-OEt by MTT assay; format: functional, cell-based; details: SF-295, 24 h; in short: as §5
L929 [17] = test: Cytotoxicity against mouse L929 cells after 24 hrs in presence of GSH-OEt by MTT assay; format: cell-based; details: L929, 24 h; in short: as §5
HCT-116 [18] = test: Cytotoxicity against human HCT116 cells after 24 hrs in absence of GSH-OEt by MTT assay; format: functional, cell-based; details: HCT-116, 24 h; in short: as §5
PC-3 [19] = test: Geno-toxicity in human PC3 cells assessed as induction of DNA damage at 2.5 to 10 uM after 24 hrs in absence of NAC by alkaline comet assay; format: functional, cell-based
In short: (§6)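 Alkaline comet assay after 24 h at 2.5, 5 and 10 µM, with or without 24 h pretreatment with 5 mM NAC. Cells were trypsinized and embedded in 0.75% low-melting agarose, then lysed at pH 10, 4 °C, ≥1 h. DNA was unwound 20 min at pH >13 and electrophoresed 20 min at 25 V, 300 mA (0.86 V/cm), then stained with ethidium bromide. 100 cells (2 slides) were scored in classes 0–4 for a damage index. Mean ± SEM, three independent experiments in triplicate.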

SF-295 [20] = test: Geno-toxicity in human SF295 cells assessed as induction of DNA damage at 2.5 to 10 uM after 24 hrs in absence of NAC by alkaline comet assay; format: functional, cell-based; in short: as §6
PC-3 [21] = test: Geno-toxicity in human PC3 cells assessed as induction of DNA damage at 2.5 to 10 uM treated 24 hrs post NAC addition measured after 24 hrs by alkaline comet assay; format: functional, cell-based; in short: as §6
HCT-116 [22] = test: Geno-toxicity in human HCT116 cells assessed as induction of DNA damage at 2.5 to 10 uM treated 24 hrs post NAC addition measured after 24 hrs by alkaline comet assay; format: functional, cell-based; in short: as §6

Compound `CC1(C)OC2=C(C(=O)C(=O)c3ccccc32)C1n1cc(CNC2=[N+]3C(=C(c4ccccc4)c4ccc(Cl)n4[B-]3(F)F)C=C2)nn1` (centres undefined) has an IC50 (SF-295 [1]) of 0.28 µM, an IC50 (MDA-MB-435) of 0.81 µM and an IC50 (V79) of 0.65 µM. For the same compound, the Ratio IC50 [2] was 2.4, the “Ratio IC50” value [3] was 3 and the Ratio IC50 [4] was 1.4. The Ratio IC50 [5] was 2, the Activity (SF-295 [6]) was “Active” and the Activity (PC-3 [7]) was “inactive”. For the same compound, the Activity (L929 [8]) was “Non-Toxic”, the Activity (PC-3 [9]) was 4.26 µg/mg and the Activity (PC-3 [10]) was 0.37 µg/mg. It also gave an Activity (SF-295 [11]) of 2.09 µg/mg, an Activity (HCT-116 [12]) of 2.01 µg/mg and an Activity (L929 [13]) of 3.5 µg/mg. For the same compound, the Activity (L929 [14]) was 3.08 µg/mg, the IC50 (PC-3 [15]) was 15.8 µM and the IC50 (SF-295 [16]) was 9.81 µM. For the same compound, the IC50 (L929 [17]) was 12.4 µM, the IC50 (HCT-116 [18]) was 5.28 µM and the Activity (PC-3 [19]) was “Active”. The Activity (SF-295 [20]) was “Active”, the Activity (PC-3 [21]) was “Active” and the Activity (HCT-116 [22]) was “Active”.

Reference: ChEMBL document CHEMBL4043182, “On the synthesis of quinone-based BODIPY hybrids: New insights on antitumor activity and mechanism of action in cancer cells” (Bioorg Med Chem Lett, 2017)
